Data set [1] deals with Sodium channel protein type 1 subunit alpha (Homo sapiens, UniProt P35498). Kind of data set: Inhibition of human Nav1.1 expressed in HEK293 cells assessed as reduction in peak inward current by ionworks quattro electrophysiology assay. In kind it is cell-based.
Data set [2] can be described thus: Intrinsic clearance in rat liver microsomes at 1 uM after 1 to 40 mins in presence of NADPH by LC-MS/MS analysis. The settings on record: read-out: CLH. In kind it is ADME, microsome. Background: Microsomes from liver hold many membrane-bound enzymes, among them those of drug oxidation.
Another data set concerns the target T1, PXR (NR1I2) (Homo sapiens, UniProt O75469).
T1 sequence (O75469 whole entry): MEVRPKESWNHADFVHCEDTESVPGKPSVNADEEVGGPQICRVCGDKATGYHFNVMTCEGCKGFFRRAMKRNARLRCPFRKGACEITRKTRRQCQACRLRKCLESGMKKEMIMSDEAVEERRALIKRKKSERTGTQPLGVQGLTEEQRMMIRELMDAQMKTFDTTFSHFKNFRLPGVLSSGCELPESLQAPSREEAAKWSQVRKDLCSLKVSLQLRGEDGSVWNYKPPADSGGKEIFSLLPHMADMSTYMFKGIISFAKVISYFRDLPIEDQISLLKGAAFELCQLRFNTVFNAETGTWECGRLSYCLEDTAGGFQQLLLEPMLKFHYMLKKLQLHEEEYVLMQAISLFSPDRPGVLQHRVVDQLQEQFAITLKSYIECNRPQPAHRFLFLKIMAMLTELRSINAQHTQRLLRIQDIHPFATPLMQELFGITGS
Kind of data set: Activation of human PXR at 10 uM in presence of rifampicin. In kind it is ADME. As to conditions: read-out: Activity.

Data set [3] in a line: Total clearance in rat at 0.5 mg/kg, iv. In kind it is ADME, organism-based. As to conditions: in vivo. A digest of the protocol:
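Male rats given a single 0.5 mg/kg iv dose in DMSO. Unbound clearance (CLu) is total clearance divided by fu, the unbound fraction in plasma.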

The nature of data set [4]: Half life in dog at 0.25 mg/kg, iv. In kind it is ADME, organism-based, Canis lupus familiaris. The settings on record: in vivo. An outline of the steps: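 Male dogs received a single 0.25 mg/kg iv dose in DMSO. Unbound clearance (CLu) is total clearance divided by fu, the unbound fraction in plasma.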
The nature of data set [5]: Tmax in rat at 10 mg/kg, po. In kind it is ADME, organism-based. As to conditions: in vivo.
For data set [6], the target named is Voltage-gated inwardly rectifying potassium channel KCNH2 (Homo sapiens, UniProt Q12809). The experiment in a line: Inhibition of human hERG by patch clamp method.
Sequence of Voltage-gated inwardly rectifying potassium channel KCNH2 (Q12809 whole entry): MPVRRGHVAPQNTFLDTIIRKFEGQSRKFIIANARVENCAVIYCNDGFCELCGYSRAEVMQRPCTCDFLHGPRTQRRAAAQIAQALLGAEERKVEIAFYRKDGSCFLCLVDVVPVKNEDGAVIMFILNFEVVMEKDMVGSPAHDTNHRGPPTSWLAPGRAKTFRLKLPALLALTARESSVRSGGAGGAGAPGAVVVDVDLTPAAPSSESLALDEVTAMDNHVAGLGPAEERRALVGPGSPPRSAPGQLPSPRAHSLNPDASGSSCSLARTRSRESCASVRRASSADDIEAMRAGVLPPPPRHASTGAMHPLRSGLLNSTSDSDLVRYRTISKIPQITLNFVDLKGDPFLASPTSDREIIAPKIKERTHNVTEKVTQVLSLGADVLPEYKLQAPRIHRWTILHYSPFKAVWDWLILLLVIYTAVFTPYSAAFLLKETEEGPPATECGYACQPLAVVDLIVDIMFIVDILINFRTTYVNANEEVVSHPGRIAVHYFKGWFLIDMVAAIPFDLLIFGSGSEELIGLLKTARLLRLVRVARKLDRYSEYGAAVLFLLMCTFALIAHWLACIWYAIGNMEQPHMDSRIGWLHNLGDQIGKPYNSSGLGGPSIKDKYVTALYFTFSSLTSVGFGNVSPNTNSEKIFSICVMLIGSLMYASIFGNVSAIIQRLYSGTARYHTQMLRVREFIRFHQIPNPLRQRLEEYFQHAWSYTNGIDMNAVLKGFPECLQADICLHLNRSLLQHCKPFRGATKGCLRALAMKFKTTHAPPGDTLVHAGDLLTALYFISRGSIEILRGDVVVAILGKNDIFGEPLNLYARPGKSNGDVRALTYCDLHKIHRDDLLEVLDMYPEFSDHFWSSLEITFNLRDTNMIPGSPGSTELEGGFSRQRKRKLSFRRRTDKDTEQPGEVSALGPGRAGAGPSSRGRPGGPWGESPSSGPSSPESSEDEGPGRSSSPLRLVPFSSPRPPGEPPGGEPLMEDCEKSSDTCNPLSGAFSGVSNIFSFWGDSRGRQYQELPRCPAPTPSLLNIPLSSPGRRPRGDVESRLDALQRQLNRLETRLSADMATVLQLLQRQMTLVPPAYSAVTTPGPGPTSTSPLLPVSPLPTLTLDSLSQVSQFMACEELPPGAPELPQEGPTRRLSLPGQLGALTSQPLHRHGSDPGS

Some results are limits rather than exact numbers.

With `COc1cc(-c2cccc(C(F)(F)F)c2)c(F)cc1-c1nccc2cc(S(=O)(=O)Nc3ccon3)ccc12`, the IC50 in data set [1] was 17 µM; in data set [6] it was above 10 µM. Besides, the microsomal CLint at 1 µM in data set [2] was below 14 µL/min/mg. At PXR (NR1I2), the activity at 10 µM was 1%. In data set [3], this compound gave a clearance of 3.83 mL/min/kg. This compound also gave a half-life in data set [4] of 20 h. For the same compound, the Tmax in data set [5] turned out to be 6 h.

One may read the IC50 as the midpoint of a concentration-inhibition curve. In general, clearance refers to the volume of plasma or blood freed of the substance per unit of time. A lower clearance goes with inefficient removal. What is called half-life is the time in which the quantity being followed falls by half. A low value points to fast loss. By Tmax is commonly meant the time at which the peak concentration occurs.

The values above are taken from ChEMBL document CHEMBL4011598, “Sulfonamides as Selective NaV1.7 Inhibitors: Optimizing Potency and Pharmacokinetics While Mitigating Metabolic Liabilities” (J Med Chem, 2017).
